Experimental data from publication PMC9860304 (Proceedings of the National Academy of Sciences of the …, 2022).

Test system: RAN translation of r(G4C2)^exp
Experiment: RAN translation assay in HEK293T cells co-transfected with
Type: cell-based
Conditions: read-out: IC50 for inhibition of RAN translation, approximate values
Procedure, shortened: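 HEK293T cells in DMEM/10% FBS at ~80% confluency were co-transfected with (G4C2)66-no ATG-GFP and an mCherry control plasmid, reseeded, and dosed 2 h later. After 24 h with compound, cells were lysed in 100 mM potassium phosphate pH 7.8 with 0.2% Triton X-100. GFP (ex 485/20, em 528/20) and mCherry (ex 530/25, em 590/35) were read, and the untransfected-cell-background-corrected GFP/mCherry ratio was used.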

IC50: ~300 nM
SMILES: Cc1c2ccnc(C(=O)NCCN(C)C)c2cc2c3cc(O)ccc3n(C)c12 [Compound 2]
